Results on three compounds are retold here after ChEMBL document CHEMBL1649427, “Inactivation of the glycoside hydrolase NagZ attenuates antipseudomonal beta-lactam resistance in Pseudomonas aeruginosa” (Antimicrob Agents Chemother, 2009).

≈ marks a conversion by molar mass, not a printed value.

In experiment [1] the test system is Pseudomonas aeruginosa. Briefly: Antimicrobial activity against Pseudomonas aeruginosa PAO1 after 18 hrs by Etest. Particulars: PAO1, 18 h. In kind it is functional. A digest of the protocol:
(§1)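 Strains are P. aeruginosa PAO1 and its insertional nagZ-inactivated derivative. MICs were read from Etest strips on Mueller-Hinton agar, following the manufacturer's recommendations. Each determination was done in triplicate.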

Experiment [2] deals with Pseudomonas aeruginosa. Briefly: Antimicrobial activity against nagZ gene-deficient Pseudomonas aeruginosa PAO1 after 18 hrs by Etest. Particulars: PAO1, 18 h. In kind it is functional. A digest of the protocol: as §1
Experiment [3] has as its system Pseudomonas aeruginosa. Briefly: Ratio of MIC for Pseudomonas aeruginosa PAO1 harboring deltaampD::lox deltaampDh2::lox deltaampDh3::lox to MIC for Pseudomonas aeruginosa PAO1 harboring deltaampD::lox deltaampDh2::lox deltaampDh3::lox deltanagZ::Gm.
For experiment [4], the system named is Pseudomonas aeruginosa. Briefly: Antimicrobial activity against Pseudomonas aeruginosa PAO1 harboring deltaampD::lox deltaampDh2::lox deltaampDh3::lox deltanagZ::Gm after 18 hrs by Etest. It is filed as functional. The following applies: PAO1, 18 h. A digest of the protocol: (§2)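 Etest strips on Mueller-Hinton agar plates, run per the manufacturer's recommendations; MICs determined in triplicate.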

For experiment [5], the system named is Pseudomonas aeruginosa. Briefly: Antimicrobial activity against Pseudomonas aeruginosa PAO1 harboring deltaampD::lox deltaampDh2::lox delta ampDh3::lox after 18 hrs by Etest. In kind it is functional. The following applies: PAO1, 18 h. In a few lines:
as §2

In experiment [6] the target is Beta-hexosaminidase (Pseudomonas aeruginosa (strain ATCC 15692 / PAO1 / 1C / PRS 101 / LMG12228), UniProt Q9HZK0). Briefly: Inhibition of Pseudomonas aeruginosa PAO1 nagZ gene after 1.5 hrs by fluorescence spectrophotometry. In a few lines: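 Cultures in Mueller-Hinton broth were grown at 37°C to OD600 ~0.5, diluted to 0.25 and grown 1.5 h more. Cells were PBS-washed and sonicated. Lysate protein (15 μg) was incubated with 2 mM 4-MUGlcNAc in PBS pH 7.4 at 37°C for 1–8 h, then quenched with glycine-NaOH pH 10.7. 4-MU fluorescence was read at ex 360/em 450 nm, in triplicate, with heat-denatured lysate controls.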
Sequence of Beta-hexosaminidase (Q9HZK0 whole entry): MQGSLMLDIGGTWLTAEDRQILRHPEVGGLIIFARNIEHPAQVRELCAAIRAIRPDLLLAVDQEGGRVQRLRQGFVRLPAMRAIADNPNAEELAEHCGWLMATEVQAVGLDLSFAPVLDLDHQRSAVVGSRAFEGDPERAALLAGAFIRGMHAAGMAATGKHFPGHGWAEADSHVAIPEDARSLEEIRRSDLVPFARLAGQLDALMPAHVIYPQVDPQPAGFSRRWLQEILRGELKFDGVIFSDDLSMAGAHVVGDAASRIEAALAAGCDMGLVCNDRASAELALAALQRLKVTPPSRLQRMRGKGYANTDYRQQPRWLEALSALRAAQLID

The test system of experiment [7] is Pseudomonas aeruginosa. Briefly: Antimicrobial activity against ampD gene-deficient Pseudomonas aeruginosa PAO1 after 18 hrs by broth microdilution method in absence of EtBuPUG. The following applies: PAO1, 18 h.
Experiment [8] has as its system Pseudomonas aeruginosa. Briefly: Antimicrobial activity against ampDDh2 and ampDh3 gene-deficient Pseudomonas aeruginosa PAO1 after 18 hrs using […] by agar diffusion method. In kind it is functional. A digest of the protocol: (§3)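 Cultures grown in Mueller-Hinton broth at 37°C to OD600 ~0.5, pelleted, resuspended in 2 ml broth and streaked on Mueller-Hinton agar. […] Inhibition zone diameter measured after overnight incubation at 37°C. Triplicate determinations.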
On the technique in general: In agar diffusion tests the substance spreads into inoculated agar from a disc or well.

Experiment [9] concerns Pseudomonas aeruginosa. Briefly: Antimicrobial activity against ampDDh2 gene-deficient Pseudomonas aeruginosa PAO1 after 18 hrs by broth microdilution method in presence. In kind it is functional. The following applies: PAO1, 18 h. In a few lines:
(§4)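 Wells are then inoculated with 100 μl culture and incubated 18 h at 37°C. The MIC is the lowest concentration with no growth. Triplicate determinations.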

Experiment [10] relates to Pseudomonas aeruginosa. Briefly: Antimicrobial activity against ampDh3 gene-deficient Pseudomonas aeruginosa PAO1 after 18 hrs by broth microdilution method in presence. In kind it is functional. The following applies: PAO1, 18 h. A digest of the protocol: as §4
The test system of experiment [11] is Pseudomonas aeruginosa. Briefly: Antimicrobial activity against ampDDh2 and ampDh3 gene-deficient Pseudomonas aeruginosa PAO1 after 18 hrs by broth microdilution method in presence of 0.5 mM nagZ inhibitor EtBuPUG. In kind it is functional. Particulars: PAO1, 18 h. A digest of the protocol:
as §4

Experiment [12] deals with Pseudomonas aeruginosa. Briefly: Antimicrobial activity against ampDh2 gene-deficient Pseudomonas aeruginosa PAO1 after 18 hrs by broth microdilution method in presence of 0.5 mM nagZ inhibitor EtBuPUG. The following applies: PAO1, 18 h. It is filed as functional. A digest of the protocol:
as §4

Experiment [13] relates to Pseudomonas aeruginosa. Briefly: Antimicrobial activity against Pseudomonas aeruginosa PAO1 harboring deltaampD::lox deltaampDh2::lox delta ampDh3::lox and plasmid pUCP27 after 18 hrs by Etest. It is filed as functional. Particulars: PAO1, 18 h. In a few lines:
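Etest strips on Mueller-Hinton agar supplemented with 75 μg/ml tetracycline to maintain the vector or complementation plasmid, run per the manufacturer's recommendations; triplicate determinations.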

The subject of experiment [14] is Pseudomonas aeruginosa. Briefly: Antimicrobial activity against ampD gene-deficient Pseudomonas aeruginosa PAO1 after 18 hrs by broth microdilution method in presence of 0.5 mM nagZ inhibitor EtBuPUG. Particulars: PAO1, 18 h. In kind it is functional. In a few lines: as §4
Background: In broth dilution the organism is exposed to a series of concentrations in liquid medium.

Experiment [15] relates to Pseudomonas aeruginosa. Briefly: Antimicrobial activity against ampDDh3 gene-deficient Pseudomonas aeruginosa PAO1 after 18 hrs by broth microdilution method in presence of 0.5 mM nagZ inhibitor EtBuPUG. In kind it is functional. Particulars: PAO1, 18 h. In a few lines:
as §4

Experiment [16] concerns Pseudomonas aeruginosa. Briefly: Antimicrobial activity against Pseudomonas aeruginosa PAO1 after 18 hrs by broth microdilution method. It is filed as functional. Particulars: PAO1, 18 h. A digest of the protocol:
(§5)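 CLSI broth microdilution in cation-adjusted Mueller-Hinton medium with serial β-lactam dilutions. Each well holds 200 μl broth inoculated with ~10⁴ cells from starter cultures at OD600 ~0.5. Plates shaken at 37°C for 18 h. The MIC is read as the lowest antibiotic concentration showing no growth. Triplicate determinations.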

In experiment [17] the test system is Pseudomonas aeruginosa. Briefly: Antimicrobial activity against Pseudomonas aeruginosa PAO1 after 18 hrs by using 30 ug/disk by agar diffusion method in presence of 0.5 mM nagZ inhibitor EtBuPUG. In kind it is functional. In a few lines:
as §3

Experiment [18] has as its system Pseudomonas aeruginosa. Briefly: Antimicrobial activity against ampDh2 gene-deficient Pseudomonas aeruginosa PAO1 using 30 ug/disk by agar diffusion method in presence of 0.5 mM nagZ inhibitor EtBuPUG. In kind it is functional. In a few lines: as §3
For experiment [19], the system named is Pseudomonas aeruginosa. Briefly: Antimicrobial activity against ampDh2 and ampDh3 gene-deficient Pseudomonas aeruginosa PAO1 after 18 hrs by broth microdilution method in presence of 0.5 mM nagZ inhibitor EtBuPUG. It is filed as functional. The following applies: PAO1, 18 h. In a few lines:
as §4

Experiment [20] concerns Pseudomonas aeruginosa. Briefly: Antimicrobial activity against ampDh2 and ampDh3 gene-deficient Pseudomonas aeruginosa PAO1 after 18 hrs by broth microdilution method. In kind it is functional. The following applies: PAO1, 18 h. In a few lines: as §4
Experiment [21] deals with Pseudomonas aeruginosa. Briefly: Antimicrobial activity against nagZ gene-deficient Pseudomonas aeruginosa PAO1 after 18 hrs by broth microdilution method. It is filed as functional. Particulars: PAO1, 18 h. In a few lines: as §5
In experiment [22] the test system is Pseudomonas aeruginosa. Briefly: Antimicrobial activity against ampDh3 gene-deficient Pseudomonas aeruginosa PAO1 after 18 hrs by broth microdilution method in presence of 0.5 mM nagZ inhibitor EtBuPUG. It is filed as functional. Particulars: PAO1, 18 h. In a few lines: as §4
Experiment [23] has as its system Pseudomonas aeruginosa. Briefly: Antimicrobial activity against ampDh2 gene-deficient Pseudomonas aeruginosa PAO1 after 18 hrs by broth microdilution method in absence of EtBuPUG. Particulars: PAO1, 18 h.
In experiment [24] the test system is Pseudomonas aeruginosa. Briefly: Antimicrobial activity against ampDDh3 gene-deficient Pseudomonas aeruginosa PAO1 after 18 hrs by broth microdilution method in presence. It is filed as functional. The following applies: PAO1, 18 h. In a few lines: as §4
Experiment [25] concerns Pseudomonas aeruginosa. Briefly: Antimicrobial activity against Pseudomonas aeruginosa PAO1 after 18 hrs by broth microdilution method in presence of 0.5 mM nagZ inhibitor EtBuPUG. It is filed as functional. Particulars: PAO1, 18 h. In a few lines:
as §4

Experiment [26] relates to Pseudomonas aeruginosa. Briefly: Antimicrobial activity against ampDDh2 gene-deficient Pseudomonas aeruginosa PAO1 after 18 hrs by broth microdilution method in presence of 0.5 mM nagZ inhibitor EtBuPUG. It is filed as functional. The following applies: PAO1, 18 h. In a few lines:
as §4

Take `CO/N=C(\C(=O)N[C@@H]1C(=O)N2C(C(=O)[O-])=C(C[N+]3(C)CCCC3)CS[C@H]12)c1csc(N)n1`: the MIC was determined as 0.5 µg/mL (≈ 1.04 µM) in experiment [1], 0.38 µg/mL (≈ 0.791 µM) in experiment [2], 3 µg/mL (≈ 6.24 µM) in [4] and 12 µg/mL (≈ 25 µM) in experiment [5]. In [3], the Ratio is 4.
On to `CCC(CC)C(=O)N[C@H]1/C(=N/OC(=O)Nc2ccccc2)O[C@H](CO)[C@@H](O)[C@@H]1O`, for which the Ki in experiment [6] worked out at 3.5 µM.
As for `C[C@H]1[C@H](NC(=O)/C(=N\OC(C)(C)C(=O)O)c2csc(N)n2)C(=O)N1S(=O)(=O)O` [AZTREONAM], the MIC in [7] worked out at 6 µg/mL (≈ 13.8 µM); in [9], 16 µg/mL (≈ 36.7 µM); in experiment [10] it was 1.5 µg/mL (≈ 3.44 µM); in [11], 12 µg/mL; in experiment [12], 0.25 µg/mL; in experiment [13], 6 µg/mL (≈ 13.8 µM). For the same compound, the MIC in experiment [14] is 3 µg/mL; in [15] it was 8 µg/mL; in experiment [16] it was 1 µg/mL (≈ 2.3 µM); in experiment [19], 0.25 µg/mL; in experiment [20], 0.5 µg/mL (≈ 1.15 µM); in experiment [21] it was 0.25 µg/mL (≈ 0.574 µM). Besides, the MIC in [22] was 0.75 µg/mL; in experiment [23], 1 µg/mL (≈ 2.3 µM); in experiment [4] it was 4 µg/mL (≈ 9.19 µM); in [24], 16 µg/mL (≈ 36.7 µM); in [25], 0.25 µg/mL; in experiment [26], 8 µg/mL. Also, the “inhibition zone (IZ)” value in [8] worked out at 10.7 mm; in [17] it was 15.1 mm; in experiment [18] it was 14 mm.

The term MIC denotes the lowest concentration found to suppress growth. By Ki is commonly meant a dissociation constant, usually derived from enzyme kinetics or from competition with a known ligand. Higher therefore signals a looser hold on the target.
